Experiment [1] concerns the target T1, Squalene synthase (Rattus norvegicus, UniProt Q02769).
T1 sequence (Q02769 whole entry): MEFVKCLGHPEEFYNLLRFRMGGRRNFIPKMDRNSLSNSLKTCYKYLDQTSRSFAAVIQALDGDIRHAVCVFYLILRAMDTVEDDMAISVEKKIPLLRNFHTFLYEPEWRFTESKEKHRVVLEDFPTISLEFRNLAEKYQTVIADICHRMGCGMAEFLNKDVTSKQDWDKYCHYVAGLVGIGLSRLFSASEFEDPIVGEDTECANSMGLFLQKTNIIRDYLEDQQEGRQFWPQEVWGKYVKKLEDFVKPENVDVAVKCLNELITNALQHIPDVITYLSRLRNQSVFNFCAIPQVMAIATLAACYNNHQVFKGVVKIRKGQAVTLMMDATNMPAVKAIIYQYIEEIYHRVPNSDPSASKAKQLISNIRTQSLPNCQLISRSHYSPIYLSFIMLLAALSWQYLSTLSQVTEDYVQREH
As to the kind of experiment: Concentration required for inhibition of rat liver squalene synthase enzyme at 161 nM; NA = not active.

In experiment [2] the target is T1, Squalene synthase. As to the kind of experiment: Concentration required for inhibition of rat liver squalene synthase enzyme at 161 nM; Not active.
Experiment [3] deals with Mus musculus. As to the kind of experiment: Tested for its ability to inhibit the incorporation of [5-3H]-mevalonolactone into cholesterol by in vivo mouse assay by peroral administration at a dose of 12 mg/kg. The following applies: route oral. Type of experiment: functional. In short, it runs like this: (§1)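 Female Swiss Webster mice (~25 g), six per group, dosed po by gavage with inhibitor suspended in 5% emulphor. 30 min later, 0.5 μCi/mouse [5-3H]mevalonolactone in saline given sc. Livers removed 30 min after that and saponified in KOH/EtOH overnight at 55 °C, then petroleum-ether extracted. Nonsaponifiable dpm counted. Compounds first tested at a single dose (typically 12 or 24 mg/kg).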

Experiment [4] has as its target T2, Squalene synthase (Mus musculus) (UniProt P53798).
T2 sequence (whole entry): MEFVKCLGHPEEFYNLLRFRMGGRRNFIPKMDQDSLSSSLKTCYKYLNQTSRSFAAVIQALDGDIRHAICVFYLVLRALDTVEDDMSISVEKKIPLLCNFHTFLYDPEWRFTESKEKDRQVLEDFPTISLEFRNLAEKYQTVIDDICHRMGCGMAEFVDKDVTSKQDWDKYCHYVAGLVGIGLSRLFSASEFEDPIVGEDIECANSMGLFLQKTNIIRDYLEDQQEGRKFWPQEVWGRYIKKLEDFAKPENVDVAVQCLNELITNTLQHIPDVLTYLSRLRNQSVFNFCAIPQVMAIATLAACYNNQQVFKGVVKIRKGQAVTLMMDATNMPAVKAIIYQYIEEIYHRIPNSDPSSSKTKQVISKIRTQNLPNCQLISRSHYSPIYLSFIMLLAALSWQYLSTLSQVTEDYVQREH
Description: Tested for the effective dose required for the incorporation of [5-3H]-mevalonolactone into cholesterol by in vivo mouse assay by peroral administration. Type of experiment: functional, organism-based. In short, it runs like this: as §1

Another experiment has as its system Trichophyton benhamiae. Description: Concentration required to inhibit growth of MF 4864 strain of Trichophyton mentagrophytes. Type of experiment: functional, Arthroderma benhamiae. The method in brief:
(§2)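 Broth microdilution against a panel of clinically relevant fungal strains. Read-out was the minimum fungicidal concentration in μg/mL.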

The subject of experiment [5] is Cryptococcus neoformans. As to the kind of experiment: Concentration required to inhibit growth of MY 1051 strain of Cryptococcus neoformans. The class given is functional. In short, it runs like this:
as §2

The subject of experiment [6] is Cryptococcus neoformans. Description: Concentration required to inhibit growth of MY 2061 strain of Cryptococcus neoformans. The class given is functional. In short, it runs like this:
as §2

In experiment [7] the test system is Candida albicans. As to the kind of experiment: Concentration required to inhibit growth of MY 1750 strain of Candida albicans. Type of experiment: functional. The method in brief:
as §2

The subject of experiment [8] is Mus musculus. As to the kind of experiment: Tested for its ability to inhibit the incorporation of [5-3H]-mevalonolactone into cholesterol by in vivo mouse assay by peroral administration at a dose of 40 mg/kg. Type of experiment: functional. Particulars: route oral; call rule not given here. The method in brief: as §1
A further experiment has as its system Candida parapsilosis. As to the kind of experiment: Concentration required to inhibit growth of MY 1010 strain of Candida parapsilosis. The following applies: Lodderomyces parapsilosis. The class given is functional. The method in brief: as §2
In experiment [9] the test system is HepG2. As to the kind of experiment: Concentration required to inhibit cholesterol synthesis in Hep G2 cells relative to control (IC50 of L-694,599). Type of experiment: functional, Homo sapiens. The method in brief:
(§3)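 Hep G2 cells held 2 days in lipoprotein-depleted FBS to stimulate sterol synthesis, then given inhibitor in serum-free medium for 2 h. 15 μCi [5-3H]mevalonate (0.2 mCi/mmol) added for 1 h. Cells washed and saponified, and radioactivity counted by scintillation.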

The test system of experiment [10] is HepG2. Description: Concentration required to inhibit cholesterol synthesis in Hep G2 cells. The class given is functional, cell-based. Particulars: Homo sapiens. In short, it runs like this: as §3
The next experiment has as its system Aspergillus fumigatus. Description: Concentration required to inhibit growth of MF 4839 strain of Aspergillus fumigatus. Type of experiment: functional. In short, it runs like this:
as §2

Another experiment deals with Candida tropicalis. As to the kind of experiment: Concentration required to inhibit growth of MY 1012 strain of Candida tropicalis. The class given is functional. The method in brief:
as §2

In experiment [11] the test system is Candida albicans. Description: Concentration required to inhibit growth of MY 1055 strain of Candida albicans. Type of experiment: functional. In short, it runs like this: as §2
The target in experiment [12] is T1, Squalene synthase. As to the kind of experiment: Tested for inhibition against squalene synthase enzyme in rat liver.
The target in experiment [13] is T3, Squalene synthase (Rattus norvegicus) (UniProt Q02769).
T3 sequence (whole entry): T1 sequence (Q02769 whole entry)
Description: concentration required to inhibit rat liver squalene synthase enzyme relative to control (L-694,599). In short, it runs like this:
(§4)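 Enzyme from rat liver. […] Inhibitors added in DMSO (0.3% final) as 3-fold serial dilutions, usually up to 30 ng/mL (about 40 nM). IC50 read from % inhibition vs log concentration.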

Experiment [14] concerns squalene synthase (Saccharomyces cerevisiae). Description: compound required to inhibit 50% activity of yeast squalene synthase enzyme relative to control (L-694,599).
For experiment [15], the system named is HepG2. Description: Concentration of compound required to inhibit cholesterol synthesis in Hep G2 cells relative to control (IC50 of L-694,599). Type of experiment: functional, Homo sapiens. The method in brief: as §3
Experiment [16] concerns the target T3, Squalene synthase (Rattus norvegicus). As to the kind of experiment: Concentration required to inhibit rat liver squalene synthase enzyme relative to control (L-694,599). The method in brief: as §4
For experiment [17], the system named is Mus musculus. As to the kind of experiment: Ability to inhibit the incorporation of [5-3H]-mevalonolactone into cholesterol by in vivo mouse assay by peroral administration at a dose of 24 mg/kg. The following applies: route oral. Type of experiment: functional. The method in brief: as §1

≈ marks a conversion by molar mass, not a printed value.

A word on the IC50: it is the midpoint of a concentration-inhibition curve. A word on the inhibition in vivo: it is the drop in the measured response relative to a control, in per cent. Usually ED50 stands for the midpoint of the dose-response relation. Low readings indicate greater potency, high ones weaker potency.

As to `C=C(CCC12OC(C(=O)O)C(OCCCCCCCCCCCOc3ccccc3)(C(=O)O)C(C(=O)O)(O1)[C@H](OCCCCCCCCCCCOc1ccccc1)[C@H]2O)[C@@H](OC(C)=O)[C@H](C)Cc1ccccc1` (stereo not given in full), on Squalene synthase [1], the IC50 entry is recorded as “Not Active”.

For `C=C(CCC12OC(C(=O)O)C(OCCC)(C(=O)O)C(C(=O)O)(O1)[C@H](OCCC)[C@H]2O)[C@@H](OC(C)=O)[C@H](C)Cc1ccccc1` (stereo not given in full), on Squalene synthase [2], the IC50 entry is recorded as “Not Active”.

Take `C=C(CCC12OC(C(=O)O)C(O)(C(=O)O)C(C(=O)O)(O1)[C@H](OC(=O)CCC(=O)O)[C@H]2O)[C@@H](OC(C)=O)[C@H](C)Cc1ccccc1` (stereo not given in full): the inhibition in vivo at 12 mg/kg with Mus musculus [3] was -20%. This compound registered an ED50 in experiment [4] of more than 12 mg/kg. Further, at Squalene synthase [2], the IC50 result is given as “Not Active”.

For `C=C(CCC12OC(C(=O)O)C(O)(C(=O)O)C(C(=O)O)(O1)[C@H](OCCCCCCCCCCCC)[C@H]2O)[C@@H](OC(C)=O)[C@H](C)Cc1ccccc1` (stereo not given in full), the MFC in the experiment on Trichophyton benhamiae came to 1 µg/mL (≈ 1.41 µM); against Cryptococcus neoformans [5], 0.5 µg/mL (≈ 0.707 µM); with Cryptococcus neoformans [6] it was 0.12 µg/mL (≈ 0.17 µM); against Candida albicans [7], 32 µg/mL (≈ 45.3 µM); against Candida parapsilosis it was 8 µg/mL (≈ 11.3 µM); in the experiment with Aspergillus fumigatus, 0.5 µg/mL (≈ 0.707 µM). Also, the MFC against Candida tropicalis is 64 µg/mL (≈ 90.5 µM); in the experiment on Candida albicans [11], 4 µg/mL (≈ 5.66 µM). For the same compound, the inhibition in vivo at 40 mg/kg with Mus musculus [8] was 26%. Moreover, the values for the Relative activity (in the experiment on HepG2 [9]; in experiment [13]; in experiment [14]) were 5.62, 2.5 and 9.26, respectively. The IC50 in the experiment with HepG2 [10] stood at 1600 nM; against Squalene synthase [12] it was 0.12 nM.

In the case of `C=C(CCC12OC(C(=O)O)C(O)(C(=O)O)C(C(=O)O)(O1)[C@H](OC(=O)OCCCCCCCCCCCOc1ccccc1)[C@H]2O)[C@@H](OC(C)=O)[C@H](C)Cc1ccccc1` (stereo not given in full), the MFC in the experiment on Cryptococcus neoformans [5] turned out to be 8 µg/mL (≈ 9.65 µM); in the experiment on Cryptococcus neoformans [6], 16 µg/mL (≈ 19.3 µM); against Candida albicans [7] it was 0.5 µg/mL (≈ 0.603 µM); in the experiment with Candida parapsilosis it was 4 µg/mL (≈ 4.83 µM); in the experiment with Aspergillus fumigatus, 0.15 µg/mL (≈ 0.181 µM); in the experiment on Candida tropicalis, 0.5 µg/mL (≈ 0.603 µM). The compound also gave an MFC against Candida albicans [11] of more than 128 µg/mL. In addition, the inhibition in vivo at 40 mg/kg in the experiment on Mus musculus [8] was found to be 12%. In addition, the Relative activity in the experiment with HepG2 [9] turned out to be 3.46; in [13] it was 3; in experiment [14], 6.07. In addition, the IC50 is 2400 nM in the experiment with HepG2 [10] and 0.04 nM on Squalene synthase [12].

With `C=C(CCC12OC(C(=O)O)C(O)(C(=O)O)C(C(=O)O)(O1)[C@H](OCCCCCCCCCCCOc1ccccc1)[C@H]2O)[C@@H](OC(C)=O)[C@H](C)Cc1ccccc1` (stereo not given in full), the Relative activity in the experiment with HepG2 [15] was 6.38; in [16], 2. The results for the IC50 in the experiment on HepG2 [10] and at Squalene synthase [12] were 1300 nM and 0.06 nM, respectively.

In the case of `C=C(CCC12OC(C(=O)O)C(O)(C(=O)O)C(C(=O)O)(O1)[C@H](OC(=O)CC(C)(C)C)[C@H]2O)[C@@H](OC(C)=O)[C@H](C)Cc1ccccc1` (stereo not given in full), the inhibition in vivo at 12 mg/kg in the experiment on Mus musculus [3] was 25%. The ED50 in [4] is more than 12 mg/kg. Besides, half-maximal inhibition against Squalene synthase [12] (IC50) required 2 nM. Moreover, the Relative activity in [13] came out at 0.15.

`C=C(CCC12OC(C(=O)O)C(O)(C(=O)O)C(C(=O)O)(O1)[C@H](OCCCCCCCCCC)[C@H]2O)[C@@H](OC(C)=O)[C@H](C)Cc1ccccc1` (stereo not given in full): the inhibition in vivo at 40 mg/kg in the experiment on Mus musculus [8] is 28%. Besides, the Relative activity with HepG2 [9] amounted to 4.09; in [13], 1.43. Moreover, the 50% inhibitory concentration (IC50) in the experiment with HepG2 [10] was 2200 nM; at Squalene synthase [12], 0.21 nM.

With `C=C(CCC12OC(C(=O)O)C(O)(C(=O)O)C(C(=O)O)(O1)[C@H](OC(=O)NCCCCCCCCCC)[C@H]2O)[C@@H](OC(C)=O)[C@H](C)Cc1ccccc1` (stereo not given in full), the MFC against Trichophyton benhamiae worked out at 2 µg/mL (≈ 2.77 µM); against Cryptococcus neoformans [5] it was 4 µg/mL (≈ 5.54 µM); in the experiment on Cryptococcus neoformans [6], 0.5 µg/mL (≈ 0.693 µM); with Candida albicans [7] it was 4 µg/mL (≈ 5.54 µM); against Candida parapsilosis, 8 µg/mL (≈ 11.1 µM); against Aspergillus fumigatus, 32 µg/mL (≈ 44.3 µM). The figures for the MFC against Candida tropicalis and with Candida albicans [11] were 16 µg/mL (≈ 22.2 µM) and 8 µg/mL (≈ 11.1 µM), respectively. The same compound returned an IC50 with HepG2 [10] of 3600 nM. In the experiment with Mus musculus [17], the inhibition in vivo at 24 mg/kg amounted to 4%.

Source of the values: ChEMBL document CHEMBL1127414 (J Med Chem, 1994).
